TDP2 inh: human TDP2 enzyme inhibitors, primary screen, biochemical, epi absorbance, recombinant enzyme; Tyrosyl-DNA phosphodiesterase 2 (Homo sapiens), O95551; T5PNP hydrolysis, p-nitrophenol absorbance 415 nm; inhibition, % at 12.8 µM; 370,000 compounds, 0.34% hits; AID 720702, 2013;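 active = inhibition above the mean of all tested compounds plus 3 SD, set per campaign, cut at about 25% in these data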;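 also: 0% = DMSO with enzyme and 100% = buffer with substrate but no TDP2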
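Read-out basis: percent inhibition. System: recombinant human TDP2. Buffer or medium: Mg2+-containing Tris-HCl buffer, pH 7.5. Repeats: single replicate. Timing: reaction 2 h, 37 °C. Benchmarks: high control without enzyme, low control DMSO plus TDP2. Probe or stimulus: 5 mM T5PNP. Doses: 12.8 µM only. Measured by: epi absorbance of p-nitrophenol freed from T5PNP by hydrolysis.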
PAD4 inh: human PAD4 inhibitors, primary screen, biochemical, fluorescence polarization, 1536-well format; Protein-arginine deiminase type-4 (Homo sapiens), Q9UM07; recombinant PAD4, RCA probe fluorescence polarization; inhibition, % at 6.36 µM; 330,000 compounds, 0.41% hits; AID 485272, 2010;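 active = percent inhibition above a cutoff equal to the mean of all tested compounds plus 3 SD, cut at about 15% in these data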;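 also: 0% = PAD4 with RCA probe and DMSO and 100% = probe without PAD4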
PRMT1 FP inh: PRMT1 methyltransferase inhibitors, primary screen, biochemical, fluorescence polarization; recombinant PRMT1, activity-based probe fluorescence polarization; AID 652257, 2013; Protein arginine N-methyltransferase 1 (Homo sapiens), Q99873; 370,000 compounds, 1.3% hits; inhibition, % at 2.79 µM;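 active = inhibition above about 21% made by adding two undisclosed values, limit read from the data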
Target sequence (Q99873 whole entry, looked up): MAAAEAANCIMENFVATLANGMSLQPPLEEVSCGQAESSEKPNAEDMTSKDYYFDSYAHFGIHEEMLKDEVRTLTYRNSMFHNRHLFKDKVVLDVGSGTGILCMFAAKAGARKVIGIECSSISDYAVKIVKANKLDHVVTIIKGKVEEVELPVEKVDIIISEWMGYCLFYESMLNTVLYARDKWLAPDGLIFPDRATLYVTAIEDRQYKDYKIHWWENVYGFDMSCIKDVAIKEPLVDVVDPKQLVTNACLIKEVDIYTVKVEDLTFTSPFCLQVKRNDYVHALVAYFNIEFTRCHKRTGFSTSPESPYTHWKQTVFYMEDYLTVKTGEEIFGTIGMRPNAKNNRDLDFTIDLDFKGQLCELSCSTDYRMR
GSTO1 inh: inhibitors of recombinant GSTO1, primary screen, counter-screen for RBBP9 inhibitor project, biochemical, fluorescence polarization; Glutathione S-transferase omega-1 (Homo sapiens), P78417; activity-based probe fluorescence polarization; inhibition, % at 5.96 µM; 300,000 compounds, 1.1% hits;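 active = inhibition above the campaign mean inhibition plus 3 SD, cut at about 35% in these data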;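 also: 0% = GSTO1-1 with DMSO and 100% = wells lacking GSTO1-1 enzyme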
Fh CTSL1 inh: Fasciola hepatica cathepsin L1 inhibitors, primary screen, counter-screen for PFM18AAP inhibitor project, biochemical, QFRET, fluorogenic peptide substrate | recombinant F. hepatica cathepsin L1, Z-Leu-Arg-MCA fluorescence | inhibition, % at 5.96 µM | 300,000 compounds, 0.49% hits | AID 1906, 2009;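 active = inhibition above the mean of all tested compounds plus 3 SD, set per screening campaign, cut at about 17% in these data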;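 also: 0% = plate median of test compound wells and 100% = 1 µM Z-Phe-Ala-diazomethylketone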
GSTO1 inh conf: GSTO1 inhibitor hit confirmation, counter-screen for RBBP9 inhibitor project, biochemical, fluorescence polarization, triplicate | recombinant GSTO1, probe fluorescence polarization | inhibition, % at 5.96 µM | 2,400 compounds, 54% hits | AID 2176, 2009 | shares compounds with GSTO1 inh;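 active = inhibition above the primary screen's cutoff, its mean inhibition plus 3 SD, cut at about 35% in these data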;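 also: loss of polarization as inhibitors block binding of rhodamine sulfonate ester activity probe; 0% = GSTO1 with DMSO and 100% = wells lacking GSTO1 enzyme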
GSTO1 recomb ABPP: inhibitors of purified human GSTO1, late-stage follow-up, biochemical, gel ABPP, SE-Rh probe, percent inhibition. inhibition, % at 1 µM. shares compounds with GSTO1 inh. recombinant GSTO1, gel ABPP SE-Rh probe fluorescence. AID 463110, 2010. 130 compounds, 30% hits;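 active = inhibition of the enzyme GSTO1 above about 75%, limit read from the data; inactive = inhibition below that limit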
Active calls of the source: *; x = not tested or not shown. Sampled rows, rich in hits. Any-hit rate of the full collection: about 2.5%.

SMILES | TDP2 inh | PAD4 inh | PRMT1 FP inh | GSTO1 inh | Fh CTSL1 inh | GSTO1 inh conf | others
O=C(COC(=O)c1ccccc1C(=O)c1ccc(Cl)cc1)NC(c1ccccc1)c1ccccc1 | -4 | 0 | 2 | 2 | 1 | x
COC(=O)CCC(=O)OC1(C)C(=O)C=C2C=C(C3CC3)N(Cc3ccco3)C=C2C1=O (stereo unspecified) | 17 | -3 | 13 | 38* | 0 | 17
CCCC[C@@H]1C(=O)N2N=Cc3cscc3[C@H]2N2N=Cc3cscc3[C@@H]12 | 3 | x | 2 | x | x | x
Cc1ccc(SC2=C(Sc3ccc(C)cc3)C(=O)c3ccccc3C2=O)cc1 | 18 | -9 | 18 | 71* | -6 | 24
CC(C)=C1C(=O)NN(c2ccc(C)c(Cl)c2)C1=O | -12 | 2 | 16 | 44* | 4 | 18
O=C1CCC2(CCCCC2)N1CCCO | 1 | x | 3 | x | x | x
O=c1[nH]c2ccccc2c2oc(CCl)nc12 | 3 | -2 | 21* | 87* | 8 | 99* | GSTO1 recomb ABPP=69
COc1ccc(CN(C)C(=O)CCl)cc1 | -7 | x | 2 | x | x | x
Nc1cc(N)c(OCC(F)(F)F)cc1OCC(F)(F)F | x | 55* | x | 80* | 9 | 64*
O=C(CN1C(=O)c2ccccc2C1=O)Nc1ccccc1 | 5 | -3 | -5 | 6 | -2 | x
Cc1ccc2nc(/C(C#N)=C/c3ccc(O)c(O)c3)[nH]c2c1 | -4 | -19 | 27* | 46* | 7 | 51*
CC(C)(C)NC(=O)CCN1CCOCC1 | 4 | 4 | 1 | 0 | -3 | x
O=C(Nc1ccc2ccccc2c1)C1CC2CCC1C2 (stereo unspecified) | -2 | x | -3 | x | x | x
COc1ccc(-n2c(SCC(=O)Nc3ccccc3-c3ccccc3)nnc2-c2ccccn2)cc1 | -12 | x | -6 | x | x | x
O=C(CN1CCOCC1)Nc1nc2ccc(Cl)cc2s1 | -4 | -4 | 1 | 3 | -2 | x
CCOC(=O)c1c(C)[nH]c(/C(C)=N/O)c1C | 8 | 4 | 1 | -7 | 0 | x
C/C(=N\NC(=O)c1cc(O)ccc1O)c1cccc(NC(=O)c2cccc(Cl)c2)c1 | -1 | -9 | 31* | 56* | 2 | 17
Oc1ccc2ccccc2c1C1Nc2cccc3cccc(c23)N1 | x | -4 | x | 42* | -3 | 24
COC(=O)C[C@@H]1CC[C@@H]2[C@H](COc3ccc(NC(=O)Nc4c(C)noc4C)cc3C(=O)N2C)O1 | 8 | x | 0 | x | x | x
CCOc1ccc(Cc2nnc(SCC(=O)c3ccc(OC)cc3)o2)cc1 | -5 | 0 | -1 | 25 | -2 | x
COc1ccc(N2C(=O)CC(C3CCCO3)C2=O)cc1 (stereo unspecified) | 11 | 0 | 0 | 3 | 2 | x
COc1ccc(N/N=C(C)/C(=N/O)C(=O)Nc2ccccc2)cc1 | 2 | -3 | 3 | 40* | -2 | 15
CCN(C)C1CN(Cc2cn(CCCOC)nn2)S(=O)(=O)C1 (stereo unspecified) | 3 | x | 0 | x | x | x
Cc1c(C=O)c2ccccn2c1C(=O)c1ccc(F)cc1 | -16 | -3 | 3 | 39* | 5 | 6
CCC1CCCCN1C(=O)C(=O)c1cn(CC(=O)N(CC)CC)c2ccccc12 (stereo unspecified) | -7 | 3 | -2 | 40* | -1 | 5
